Assay results pooled from the literature.
Compare with care: the assays were run in different laboratories.
Target: STE20-like serine/threonine-protein kinase (SLK, Homo sapiens, UniProt Q9H2G2)

SMILES | read-out | technique | tested at | remaining binding [%]
CCOC(=O)c1cc2cc(-c3cc(C(=O)NCc4ccc(C(=O)O)cc4)nn3C)ccc2[nH]1 | cell-free assay | competition with immobilised ligand | 0.1 µM | 98
O=C(c1ccc(Nc2ncc(Cl)c(-c3ccc(Cl)s3)n2)cc1)N1CCC(N2CCCC2)CC1 | binding | competition with immobilised ligand | 1 µM | 1.2
CN([C@@H]1CCc2c(CC(=O)O)c3cc(S(C)(=O)=O)ccc3n2C1)S(=O)(=O)c1ccc(F)cc1 | cell-free assay | competition with immobilised ligand | 1 µM | 100
Nc1ncc2c(n1)-c1c([nH]c3ccc(C#CC4CC4)cc13)CCCC2 | binding | competition with immobilised ligand | 1 µM | 100
O=C(c1ccc(Nc2nccc(-c3cc4ccccc4s3)n2)cc1)N1CCC(N2CCCC2)CC1 | binding | competition with immobilised ligand | 1 µM | 13
CC1CCCN1c1nccc(-c2cnn3ncccc23)n1 (stereo not drawn) | binding |  | 1 µM | 100
CC(=O)N1CCC(c2ccc(C(=O)NC3=NCCN3)cc2C(F)(F)F)CC1 | cell-free assay | competition with immobilised ligand | 1 µM | 94
COc1cnc(Nc2cccc(S(N)(=O)=O)c2)nc1N1CCN(c2ccccc2)C(=O)C1 | binding | competition with immobilised ligand | 1 µM | 100
NS(=O)(=O)c1cc(NC(=O)Cc2ccccc2)ccc1Oc1cccc(Cl)c1 | cell-free assay | competition with immobilised ligand | 1 µM | 66
COc1ccnn2ncc(-c3ccnc(N(C)C)n3)c12 | binding |  | 1 µM | 86
c1cncc(-c2cccc(Nc3nccc(NC4CCCCC4)n3)c2)c1 | binding | competition with immobilised ligand | 10 µM | 19
FC(F)(F)Oc1cccc(-c2cnc3ccc(-c4ccncc4)nn23)c1 | binding | competition with immobilised ligand | 5 µM | 7.8
Cc1cnn2ncc(-c3ccnc(N(C)C)n3)c2c1 | binding |  | 1 µM | 100
C[C@@H]1CN(c2cc(-c3n[nH]c4ccc(OC5(C)CC5)cc34)ncn2)C[C@H](C)O1 | cell-free assay | competition with immobilised ligand | 0.1 µM | 98
COc1ncc2cc3ccccc3nc2c1C#N | cell-free assay | competition with immobilised ligand | 5 µM | 89
N[C@@H]1CCN(c2nccc(-c3cnn4ncccc34)n2)C1 | binding |  | 1 µM | 83
O=C(NCC1CCOCC1)c1n[nH]cc1NC(=O)c1c(F)cccc1F | binding | competition with immobilised ligand | 1 µM | 99
CN(CCCC(F)(F)F)c1nccc(-c2cnn3ncccc23)n1 | binding |  | 1 µM | 85
O=C(NCCCN1CCOCC1)c1ccc(Nc2nccc(-c3cc4ccccc4s3)n2)cc1 | binding | competition with immobilised ligand | 1 µM | 38
O=C(NS(=O)(=O)c1ccc(NCC2CCOCC2)c([N+](=O)[O-])c1)c1ccc(N2CCN(Cc3ccc(C(F)(F)F)cc3-c3ccc(Cl)cc3)CC2)cc1Oc1cnc2[nH]ccc2c1 | cell-free assay | competition with immobilised ligand | 1 µM | 100
C[C@H]1CCN(c2nccc(-c3cnn4ncccc34)n2)C1 | binding |  | 1 µM | 96
